Activity calls are given as the source filed them. The rule behind the calls is not given here.

Series [1] is described as follows: Antiproliferative activity against human MDA-MB-231 cells after 72 hrs by MTT assay. Format: functional, cell-based. Particulars: MDA-MB-231, 72 h. The procedure, abridged: (§1)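 Cells in RPMI-1640 with 10% FBS, penicillin/streptomycin, 37 °C, 5% CO₂; seeded 3000-5000 cells/well, left overnight (16 h), then medium replaced with fresh medium holding serial dilutions in triplicate for 72 h. MTT read-out; viability = absorbance of treated/solvent control × 100%. Stattic served as reference.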

The nature of series [2]: Antiproliferative activity against human A549 cells after 72 hrs by MTT assay. Format: functional, cell-based. The settings on record: A549, 72 h. The procedure, abridged: as §1
Series [3] is described as follows: Antiproliferative activity against human MCF7 cells after 72 hrs by MTT assay. Format: functional, cell-based. The settings on record: MCF7, 72 h. The essentials: as §1
Series [4] can be described thus: Antiproliferative activity against human HCT116 cells after 72 hrs by MTT assay. Particulars: HCT-116, 72 h. It is filed as functional, cell-based. The essentials:
as §1

Series [5] addresses Signal transducer and activator of transcription 3 (Homo sapiens) (UniProt P40763). In words: Inhibition of STAT3 dimer DNA binding activity in human MDA-MB-231 nuclear extract at 5 uM preincubated for 24 hrs followed by addition of [32P]hSIE by electrophoretic mobility shift assay. The essentials:
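Cells treated 24 h in fresh growth medium. Nuclear extracts of equal total protein incubated with ³²P-labelled hSIE oligonucleotide probe and resolved by EMSA; Stattic 5 µM as comparator.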

The subject of series [6] is MDA-MB-231. Put plainly: Potency index, ratio of stattic IC50 to compound IC50 for human MDA-MB-231 cells. Format: functional.
For series [7], the system named is A549. Put plainly: Potency index, ratio of stattic IC50 to compound IC50 for human A549 cells. It is filed as functional.
Series [8] relates to MCF7. Put plainly: Potency index, ratio of stattic IC50 to compound IC50 for human MCF7 cells. Format: functional.
For series [9], the system named is HCT-116. Put plainly: Potency index, ratio of stattic IC50 to compound IC50 for human HCT116 cells. Format: functional.
A short description of series [10]: Antitumor activity against mouse 4T1 cells implanted in ICR mouse assessed as tumor growth inhibition at 1 mg/kg, ip administered once in 4 days for 11 days measured on day 12 relative to control. Format: functional. The settings on record: 4T1, ip, read-out: TGI. The procedure, abridged:
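Male ICR mice, 5 weeks old, inoculated with 2 × 10⁶ 4T1 cells at the right armpit. At 24 h, randomised into groups of 6 and dosed i.p.; vehicle PBS/DMSO (8:2) daily for 11 days. Killed day 12; tumours weighed; TI% = (1 − mean treated/mean control weight) × 100. Tumour p-STAT3 and STAT3 assessed by western blot.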

The subject of series [11] is Mus musculus. In words: Toxicity in ICR mouse implanted with mouse 4T1 cells assessed as body weight loss at 1 mg/kg, ip administered once in 4 days for 11 days measured daily during compound dosing. Particulars: in vivo. Format: organism-based. The essentials: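 4T1-bearing male ICR mice (5 weeks, 6/group), dosed i.p. with PBS/DMSO (8:2) vehicle control. Body weight recorded daily. BI% = (1 − mean treated/mean control body weight) × 100.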

Signal transducer and activator of transcription 3 (Homo sapiens), sequence (P40763 whole entry): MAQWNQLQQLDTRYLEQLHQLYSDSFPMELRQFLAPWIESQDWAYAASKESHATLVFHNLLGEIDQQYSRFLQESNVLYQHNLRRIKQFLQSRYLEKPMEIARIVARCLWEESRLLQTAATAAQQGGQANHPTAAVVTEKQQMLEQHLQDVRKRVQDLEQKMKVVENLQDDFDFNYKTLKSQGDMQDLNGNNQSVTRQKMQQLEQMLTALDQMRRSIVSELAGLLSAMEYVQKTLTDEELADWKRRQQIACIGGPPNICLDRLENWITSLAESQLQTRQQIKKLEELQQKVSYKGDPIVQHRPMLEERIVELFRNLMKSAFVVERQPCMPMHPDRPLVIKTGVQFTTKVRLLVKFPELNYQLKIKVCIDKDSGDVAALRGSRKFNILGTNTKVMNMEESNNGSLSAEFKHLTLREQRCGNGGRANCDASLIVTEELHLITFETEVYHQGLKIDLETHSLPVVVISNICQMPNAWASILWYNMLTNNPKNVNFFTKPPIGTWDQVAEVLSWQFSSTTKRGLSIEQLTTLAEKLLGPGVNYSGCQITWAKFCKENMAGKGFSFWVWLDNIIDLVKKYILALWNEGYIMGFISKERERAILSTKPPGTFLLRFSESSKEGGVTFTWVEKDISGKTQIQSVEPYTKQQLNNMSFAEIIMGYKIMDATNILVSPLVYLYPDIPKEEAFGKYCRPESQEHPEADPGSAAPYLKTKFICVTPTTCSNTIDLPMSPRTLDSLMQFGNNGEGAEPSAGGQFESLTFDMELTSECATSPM

In the case of `O=S1(=O)C=Cc2cccc(Nc3cccc(F)c3)c21`, the IC50 in [1] was 1910 nM; in series [2] it was 2550 nM; in series [3], 1120 nM; in [4] it was 1220 nM.

For `O=S1(=O)C=Cc2ccc(Nc3ccc(Cl)cc3)cc21`, the IC50 in [1] was 6720 nM; in series [2] it was 2300 nM; in series [3] it was 2670 nM; in series [4], 4440 nM.

As for `O=S1(=O)C=Cc2ccc(Nc3ccc(C(F)(F)F)cc3)cc21`, the IC50 in series [1] stood at 1300 nM; in series [2], 1140 nM; in series [3], 1270 nM; in [4], 1340 nM.

`COc1cc(Nc2cccc3c2S(=O)(=O)C=C3)cc(OC)c1OC`: the IC50 worked out at 990 nM in series [1], 950 nM in series [2], 930 nM in series [3] and 1150 nM in series [4].

Regarding `O=S1(=O)C=Cc2ccc(Nc3ccc(F)c(F)c3)cc21`, the IC50 in [1] amounted to 3050 nM; in series [2] it was 1550 nM; in series [3], 2610 nM; in series [4] it was 3020 nM.

Turning to `O=S1(=O)C=Cc2cccc(Nc3ccc(C(F)(F)F)cc3)c21`, the concentration for half-maximal inhibition (IC50) in series [1] came to 1200 nM; in series [2], 2440 nM; in series [3] it was 1820 nM; in [4], 1440 nM.

`O=S1(=O)C=Cc2cccc(Nc3ccccc3C(F)(F)F)c21`: the IC50 in series [1] stood at 3900 nM; in [2], 4120 nM; in [3], 8100 nM; in series [4], 5950 nM.

Take `Cc1cc(C)cc(Nc2cccc3c2S(=O)(=O)C=C3)c1`: the half-maximal inhibitory concentration (IC50) in series [1] was 3120 nM; in series [2] it was 4800 nM; in series [3], 8800 nM; in series [4], > 10000 nM.

Turning to `COc1ccc(Nc2ccc3c(c2)S(=O)(=O)C=C3)cc1`, the half-maximal inhibitory concentration (IC50) in series [1] came out at 1400 nM; in series [2], 1220 nM; in series [3] it was 1210 nM; in series [4], 1170 nM.

With `COc1ccccc1Nc1cccc2c1S(=O)(=O)C=C2`, the IC50 in [1] turned out to be 2400 nM; in [2], 2590 nM; in series [3], 5100 nM; in series [4] it was 5000 nM.

In the case of `COc1ccc(Nc2cccc3c2S(=O)(=O)C=C3)cc1`, the IC50 in series [1] was 1040 nM; in series [2] it was 2590 nM; in [3], 940 nM; in series [4], 1990 nM.

As for `COc1cc(Nc2ccc3c(c2)S(=O)(=O)C=C3)cc(OC)c1OC`, the IC50 was 1430 nM in [1], 1880 nM in series [2], 2230 nM in [3] and 1420 nM in [4].

For `O=S1(=O)C=Cc2cccc(Nc3c(F)c(F)c(F)c(F)c3F)c21`, the IC50 in series [1] was found to be 4460 nM; in series [2] it was 3480 nM; in series [3], 2300 nM; in series [4] it was 3370 nM.

Consider `O=S1(=O)C=Cc2cccc(Nc3cc(C(F)(F)F)cc(C(F)(F)F)c3)c21`, for which the IC50 in series [1] worked out at 3120 nM; in series [2] it was 3840 nM; in series [3], 5110 nM; in series [4], 3600 nM.

In the case of `O=S1(=O)C=Cc2cccc(Nc3ccc(Cl)c(Cl)c3)c21`, the IC50 in series [1] was 1360 nM; in [2], 660 nM; in series [3] it was 570 nM; in [4], 680 nM.

In the case of `N#Cc1cccc(Nc2ccc3c(c2)S(=O)(=O)C=C3)c1`, the IC50 in [1], in [2], in series [3] and in series [4] was > 10000 nM throughout.

In the case of `O=S1(=O)C=Cc2ccc(Nc3cccc(C(F)(F)F)c3)cc21`, the IC50 is 1310 nM in series [1], 1440 nM in series [2], 2500 nM in [3] and 1370 nM in series [4].

For the molecule `Cc1ccc(Nc2cccc3c2S(=O)(=O)C=C3)cc1`, the IC50 in series [1] was determined as 1560 nM; in series [2], 2680 nM; in series [3], 1890 nM; in series [4], 4000 nM.

Take `O=S1(=O)C=Cc2cccc(Nc3ccc(F)c(F)c3)c21`: the IC50 in series [1] worked out at 1890 nM; in [2], 2500 nM; in series [3], 950 nM; in [4], 680 nM.

As for `O=[N+]([O-])c1ccc2c(c1)S(=O)(=O)C=C2`, the IC50 was found to be 1680 nM in [1], 4400 nM in series [2], 2360 nM in series [3] and 1080 nM in series [4]. Also, the inhibition entry in series [5] was “Active”.

Turning to `O=S1(=O)C=Cc2cccc(Nc3ccc(OC(F)(F)F)cc3)c21`, the IC50 in series [1] was found to be 2100 nM; in series [2] it was 1570 nM; in series [3] it was 2690 nM; in series [4], 2380 nM.

With `O=S1(=O)C=Cc2cccc(Nc3ccc(Cl)cc3)c21`, the half-maximal inhibitory concentration (IC50) in series [1] stood at 1210 nM; in [2], 1040 nM; in series [3], 680 nM; in [4] it was 260 nM. Further, the “Ratio IC50” value in [6], in [7], in series [8] and in series [9] was 1.4 - 7.2 in each case.

`O=S1(=O)C=Cc2ccc(Nc3cccc(OC(F)(F)F)c3)cc21`: the IC50 in series [1] was 2080 nM; in series [2], 1370 nM; in series [3], 2020 nM; in series [4] it was 1980 nM.

Regarding `O=S1(=O)C=Cc2ccc(Nc3ccc(Cl)c(Cl)c3)cc21`, the IC50 amounted to 890 nM in series [1], 3320 nM in series [2], 2230 nM in series [3] and 2470 nM in series [4].

`COc1cccc2c1C(=O)c1c(O)c3c(c(O)c1C2=O)C[C@@](O)(C(=O)CO)C[C@@H]3O[C@H]1C[C@H](N)[C@H](O)[C@H](C)O1` [DOXORUBICIN]: the inhibition in vivo at 1 mg/kg in series [10] was found to be 67%. In addition, the Activity result in series [11] is given as “Toxic”.
